Test results: ChEMBL document CHEMBL1149862, “Guaiane sesquiterpene lactones and amino acid-sesquiterpene lactone conjugates from the aerial parts of Saussurea pulchella” (2008)
pEC50: −log10 of the molar value.

Experiments:
Format in all cases: functional
Conditions in all cases: read-out: ED50 (the source's name)
SK-MEL-2 = assay: Cytotoxicity against human SK-MEL-2 cells by SRB assay
Summary of the method: (§1)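 Sulforhodamine B (SRB) bioassay on cultured human cancer lines: A549 (non-small cell lung carcinoma), SK-OV-3 (ovary malignant ascites), SK-MEL-2 (skin melanoma) and HCT (colon adenocarcinoma). Cytotoxicity is reported as ED₅₀ in µM.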

HCT-15 = assay: Cytotoxicity against human HCT15 cells by SRB assay; summary of the method: as §1
SK-OV-3 = assay: Cytotoxicity against human SKOV3 cells by SRB assay; summary of the method: as §1
A549 = assay: Cytotoxicity against human A549 cells by SRB assay; summary of the method: as §1

Row | Compound | pEC50 (SK-MEL-2) | pEC50 (HCT-15) | pEC50 (SK-OV-3) | pEC50 (A549)
1 | C=C1[C@@H]2[C@H]3OC(=O)[C@@H](CN4CCC[C@H]4C(=O)O)[C@@H]3[C@@H](OC(=O)C(C)(O)CO)CC(=C)[C@@H]2C[C@@H]1O (stereo not given in full) [PULCHELLAMINE C] | 5.24 | 4.74 | 4.93 | 4.56
2 | C=C1C(=O)O[C@@H]2[C@H]3C(=C)[C@@H](O)C[C@H]3C(=C)C[C@H](OC(=O)CC(C)(C)O)[C@@H]12 | 5.17 | 4.85 | 4.91 | < 4.52
3 | C=C1[C@@H]2[C@H]3OC(=O)[C@@H](CN[C@@H](Cc4ccccc4)C(=O)O)[C@@H]3[C@@H](O)CC(=C)[C@@H]2C[C@@H]1O [PULCHELLAMINES D] | < 4.52 | < 4.52 | < 4.52 | < 4.52
4 | C=C1[C@@H]2[C@H]3OC(=O)[C@H](C)[C@@H]3[C@@H](O[C@@H]3O[C@H](CO)[C@@H](O)[C@H](O)[C@H]3O)CC(=C)[C@@H]2C[C@@H]1O | < 4.52 | < 4.52 | < 4.52 | < 4.52
5 | C=C1[C@@H]2[C@H]3OC(=O)[C@@H](CN[C@@H](CC(N)=O)C(=O)O)[C@@H]3[C@@H](O)CC(=C)[C@@H]2C[C@@H]1O [PULCHELLAMINE A] | < 4.52 | < 4.52 | < 4.52 | < 4.52
6 | C=C(CO)C(=O)O[C@H]1CC(=C)[C@@H]2C[C@H](O)C(=C)[C@@H]2[C@H]2OC(=O)C(=C)[C@@H]21 [CYNAROPICRIN] | 5.39 | 4.92 | 5.13 | 4.61
7 | C=C1C(=O)O[C@@H]2[C@H]3C(=C)[C@H](O)C[C@H]3C(=C)C[C@H](OC(=O)C(C)(O)CO)[C@@H]12 (stereo not given in full) | 4.98 | 4.54 | 4.74 | < 4.52
8 | C=C1[C@@H]2[C@H]3OC(=O)[C@@H](CNCCCC(=O)O)[C@@H]3[C@@H](O)CC(=C)[C@@H]2C[C@@H]1O [PULCHELLAMINE B] | < 4.52 | < 4.52 | < 4.52 | < 4.52
9 | C=C1[C@@H]2[C@H]3OC(=O)[C@H](C)[C@@H]3[C@@H](O)CC(=C)[C@@H]2C[C@@H]1O | < 4.52 | < 4.52 | < 4.52 | < 4.52
10 | C=C1C(=O)O[C@@H]2[C@H]3C(=C)[C@@H](O)C[C@H]3C(=C)C[C@H](O)[C@@H]12 [DESACYLCYNAROPICRIN] | 5.01 | 4.95 | 4.95 | 4.59
11 | C=C1[C@@H]2[C@H]3OC(=O)[C@@H](CN[C@@H](Cc4c[nH]c5ccccc45)C(=O)O)[C@@H]3[C@@H](O)CC(=C)[C@@H]2C[C@@H]1O [PULCHELLAMINE F] | 4.73 | < 4.52 | 4.62 | < 4.52
12 | C=C1[C@@H]2[C@H]3OC(=O)[C@H](C)[C@@H]3[C@@H](OC(=O)C(C)(O)CO)CC(=C)[C@@H]2C[C@@H]1O (stereo not given in full) | < 4.52 | < 4.52 | < 4.52 | < 4.52
13 | C=C1[C@@H]2[C@H]3OC(=O)[C@@H](CN[C@H](C(=O)O)C(C)C)[C@@H]3[C@@H](O)CC(=C)[C@@H]2C[C@@H]1O [PULCHELLAMINE E] | < 4.52 | < 4.52 | < 4.52 | < 4.52
14 | COc1cccc2c1C(=O)c1c(O)c3c(c(O)c1C2=O)C[C@@](O)(C(=O)CO)C[C@@H]3O[C@H]1C[C@H](N)[C@H](O)[C@H](C)O1 [DOXORUBICIN] | 6.93 | 6.79 | 7.25 | 8.15
15 | C=C1[C@@H]2[C@H]3OC(=O)[C@@H](CN[C@H](C(=O)O)[C@H](C)CC)[C@@H]3[C@@H](O)CC(=C)[C@@H]2C[C@@H]1O [PULCHELLAMINE G] | < 4.52 | < 4.52 | < 4.52 | < 4.52
